From PubChem
CDK5 inh – blocks human CDK5/p35 kinase activity; 0.01% of 330,000 active; AID 488839; inhibition, % at 10 µM; Recombinant CDK5/p35, ADP-Glo luminescence, 60 min; Q00535+Q15078;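 active = highest replicate inhibition of at least 50% and at least 75% of replicates reaching 50%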;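 also: plate controls were DMSO neutral control for no effect and GW8510 at 10 µM for full effect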
PKA-R2B act – PKA-R2B complex activation. P22694+P31323. PKA-R2B holoenzyme dissociation, Cy5-IP20 fluorescence polarization; R2B truncated from residue 108, S112A mutant; 0% DMSO only, 100% 113 µM cGMP. activation, % at 11.4 µM. 0.079% of 340,000 active. AID 504700;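 active = activation above a cutoff set at the mean over all compounds plus 3 SD, cut at about 18% in these data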;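 also: higher means more holoenzyme dissociation and a rise in polarization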
PKA-R1A act – activators of PKA-R1A complex. P00514+P68181. PKA-R1A dissociation, Cy5-IP20 fluorescence polarization; scaled: DMSO 0%, 113 µM cGMP 100%. activation, % at 11.4 µM. 0.083% of 340,000 active;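 active = percent activation above the mean of all tested compounds plus 3 SD, cut at about 19% in these data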;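 also: higher means more PKAc released from R1A so a rise in polarization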
dFosB act – mouse delta FosB homodimer activation; purified delta FosB, TAMRA-CDK5 oligo fluorescence polarization; percent of positive-control signal above neutral wells; P13346; activation, % at 25 µM; 0.99% of 340,000 active;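 active = mean activation above about 17%, with every replicate also reaching it, limit read from the data, passing the limit was not always enough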
Target sequence (P13346 whole entry, looked up): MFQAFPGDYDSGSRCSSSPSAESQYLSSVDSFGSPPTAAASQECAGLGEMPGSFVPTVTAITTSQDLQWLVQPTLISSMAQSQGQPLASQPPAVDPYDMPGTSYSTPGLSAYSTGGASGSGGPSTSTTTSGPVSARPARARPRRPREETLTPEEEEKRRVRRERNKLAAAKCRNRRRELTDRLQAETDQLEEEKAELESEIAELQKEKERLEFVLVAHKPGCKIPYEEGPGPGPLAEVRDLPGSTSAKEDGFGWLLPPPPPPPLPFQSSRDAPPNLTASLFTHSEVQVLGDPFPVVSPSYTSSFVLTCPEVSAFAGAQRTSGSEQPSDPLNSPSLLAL
SR-BI DiI-HDL act – SR-BI HDL lipid transfer activation; activation, % at 12.5 µM; 0.096% of 320,000 active; CHO ldlA[mSR-BI] cells, DiI-HDL uptake fluorescence, 3 h; 100 = double the neutral-control signal;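 active = mean replicate activation of at least 60% and every replicate at or above 60%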;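 also: 0% = median plate neutral-control signal and 100% = twice that signal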
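material = CHO ldlA[mSR-BI] cells | medium = Ham's F12 with 0.5% BSA, HEPES 25 mM, pH 7.4 | reagent = fluorescent DiI-HDL, 10 µg/mL final | compound dosing = single-point compound dose | incubation = 3 h, 37 °C | measured by = bottom-read fluorescence, 550/595 nm | measure = HDL uptake via cellular fluorescence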
SR-BI HDL uptake – mouse SR-BI HDL lipid transfer inhibition | Q61009 | ldlA[mSR-BI] CHO cells, DiI-HDL uptake fluorescence, 3 h | inhibition, % at 12.5 µM | 0.96% of 320,000 active | AID 488896;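 active = mean replicate inhibition of at least 70% and a set share of replicates each scoring 70 or more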;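 also: 0% = median of neutral control wells and 100% = median of positive control wells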
R1A FP artifact – fluorescence polarization artifact in PKA-R1A activator counter-screen; Cy5-IP20 peptide alone, fluorescence polarization artifact counterscreen; activation, % at 11.4 µM; shares compounds with PKA-R1A act; AID 504799; 7% of 280 active;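 active = mean activation over triplicate runs exceeds the adjusted cutoff derived for the parent primary screen, cut at about 19% in these data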;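 also: no PKA protein present so any polarization rise reflects compound interference; 0% = tracer peptide mix alone and 100% = mix with added PKA catalytic subunit; higher means stronger polarization artifact and likely false positive in parent screen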
PKA-R1A confirm – confirmation of PKA-R1A complex activators | shares compounds with PKA-R1A act | Cy5-IP20 fluorescence polarization, PKA-R1A holoenzyme dissociation | activation, % at 11.4 µM | 9% of 280 active | AID 504800;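 active = mean activation over replicate wells exceeds the adjusted hit threshold taken from the earlier primary screen, cut at about 20% in these data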;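 also: 0% = holoenzyme mix with DMSO only and 100% = cGMP-activated control wells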
* = called active by the depositor; nt = no result shown. An excerpt weighted towards active compounds, which were near 2.1% of everything screened.

SMILES | CDK5 inh | PKA-R2B act | PKA-R1A act | dFosB act | SR-BI DiI-HDL act | SR-BI HDL uptake | R1A FP artifact | PKA-R1A confirm
CC(=O)Nc1ccc(S(=O)(=O)N2CCc3cc4c(cc3C2C)OCCCO4)cc1 (configuration not stated) | -1 | 13 | 21* | -2 | -11 | 11 | 2 | 0
Cc1ccnc(SCc2cc(=O)c(OC(=O)c3cc([N+](=O)[O-])ccc3Cl)co2)n1 | 2 | 2 | 19* | -4 | 10 | -10 | 2 | 3
Cc1ccc(S(=O)(=O)n2cnc(C)c2)cc1 | 1 | 4 | 20* | -5 | 6 | -6 | 3 | 3
CN(C)c1ccc(C(=O)NCCCSc2ccccc2)cc1 | 1 | 7 | 20* | -9 | 7 | -7 | -4 | 1
Clc1ccccc1C1Nc2cccc3cccc(c23)N1 | 4 | -1 | -1 | -1 | 10 | -10 | nt | nt
CCOC(=O)c1nnn(-c2ccccc2C#N)c1C | 2 | 1 | 20* | -11 | nt | nt | -1 | -1
COc1ccc(C)cc1NC(=O)CO/N=C(\N)CC(=O)Nc1ccccc1OC | -1 | 4 | 20* | -8 | -20 | 20 | 3 | 1
Cn1c(NC(=O)c2cccc(Cn3cc(Cl)cn3)c2)nc2ccccc21 | 0 | -8 | 5 | 12 | -51 | 51 | nt | nt
CN1CCN(c2ccc(NC(=O)COc3cccc4ccccc34)cc2)CC1 | -2 | 7 | 1 | -3 | -6 | 6 | nt | nt
COc1ccc(-c2cc(C(=O)Nc3cccnc3Cl)no2)cc1OC | 0 | 3 | -2 | -1 | nt | nt | nt | nt
Cc1ccc(OCC(=O)NNC(=O)CSc2ncnc3sc(C)c(C)c23)cc1 | 2 | -2 | 10 | 15 | 11 | -11 | nt | nt
O=C(NC(=S)NC1CCCCC1)c1ccc(F)cc1 | 0 | -9 | 1 | -8 | -3 | 3 | nt | nt
COc1ccc(CN2CCNC(=O)C2CC(=O)N(C)C2CCOCC2)cc1OC (configuration not stated) | nt | 1 | 0 | nt | nt | nt | nt | nt
COc1cccc(NC(=O)CN(C)C(=O)CCNS(=O)(=O)c2ccc(C)cc2)c1 | 0 | 11 | 19* | -7 | -1 | 1 | 3 | 2
Nc1ccn([C@@H]2O[C@H](CNCc3ccc(N4CCNCC4)cc3)[C@@H](O)[C@H]2O)c(=O)n1 | nt | -2 | -3 | nt | nt | nt | nt | nt
CCn1cc([N+](=O)[O-])c(C(=O)Nc2c(C)nn(Cc3cccc(F)c3)c2C)n1 | 1 | 4 | 19* | 3 | 20 | -20 | 6 | 3
CCc1ccc(NC(=O)CSc2nnc(-c3ccccn3)n2C)cc1 | 0 | 2 | 19* | 6 | 32 | -32 | 6 | 4
Cc1ccc(-c2cc(C(=O)N3CCOCC3)no2)cc1 | 12 | 5 | 21* | -3 | 8 | -8 | 6 | 5
CC1CC(N(C(=O)c2ccco2)c2ccccc2)c2ccccc2N1C(=O)c1ccco1 (configuration not stated) | 1 | 0 | 19* | -10 | 10 | -10 | 0 | 2
CCSc1nc2c(c(=O)[nH]1)C(c1cccnc1)C(C(=O)OC)=C(C)N2 (configuration not stated) | 0 | 3 | 20* | -5 | 23 | -23 | 2 | -2
CC1CCCC(NC(=O)CN2CCN(S(=O)(=O)c3cccs3)CC2)C1C (configuration not stated) | 1 | -7 | -6 | -2 | 3 | -3 | nt | nt
C=C(C)n1c(=O)n(Cc2ccccc2C)c2ccccc21 | 1 | -9 | 1 | 1 | -19 | 20 | nt | nt
CC#CC(=O)NC1CCCN(C2Cc3ccccc3C2)C1 (configuration not stated) | -1 | 11 | 19* | -1 | 1 | -1 | 2 | 2
O=C(CN1C(=O)NC2(CCc3ccccc32)C1=O)c1c[nH]c2ccccc12 (configuration not stated) | 0 | -4 | 6 | -8 | -3 | 3 | nt | nt
O=C(CNS(=O)(=O)c1ccccc1)N1CCc2ccccc2C1 | -1 | 2 | -11 | 2 | -1 | 1 | nt | nt
SMILES | CDK5 inh | PKA-R2B act | PKA-R1A act | dFosB act | SR-BI DiI-HDL act | SR-BI HDL uptake | R1A FP artifact | PKA-R1A confirm
COc1ccc(/C=N/NC(=O)CN(C2=NS(=O)(=O)c3ccccc32)c2ccccc2)cc1OC | -1 | 4 | -1 | 3 | -13 | 13 | nt | nt
O=C(NC[C@H]1CCCO1)c1cccc2c1C(=O)c1ccc(-c3ccc(F)cc3OCc3ccccc3)cc1S2(=O)=O | 1 | -10 | -6 | 3 | -61 | 61 | nt | nt
CCOc1ccccc1NS(=O)(=O)c1c(C)[nH]c(C)c1C(=O)N1CCCCC1 | -1 | 4 | 2 | 4 | 22 | -22 | nt | nt
CC(=O)c1ccc(NC(=O)CSc2nc3nc(C)cc(C)n3n2)cc1 | 2 | 2 | 19* | -10 | 3 | -3 | 0 | 1
Cc1cc(C)c2c(CC(=O)NNC(=O)c3ccccc3)coc2c1 | -1 | 2 | 27* | -3 | -3 | 3 | 6 | 3
CN(C)CCNC(=O)c1c(CSc2ccc(Cl)cc2)noc1C(=O)NCc1ccccc1 | 4 | 2 | 20* | -10 | -2 | 2 | 3 | 5
COc1cc(OC)cc(-c2nc(-c3ccccc3OC)no2)c1 | -1 | 12 | 19* | -17 | -32 | 32 | 3 | 5
CNC(=O)COc1ncnc2scc(-c3ccc(F)cc3)c12 | 1 | 1 | 19* | -3 | 1 | -1 | 3 | 5
Cc1cc(N2CCN(Cc3ccccc3)CC2)n2nc(C)c(-c3ccccc3)c2n1 | 0 | -3 | -7 | 4 | -21 | 21 | nt | nt
COc1ccc(CNC(=O)/C=C/c2cc3c(cc2Br)OCO3)cc1 | 0 | -3 | -4 | 6 | 4 | -4 | nt | nt
Cc1cccc(NC(=O)CCC(=O)N/N=C/c2cc([N+](=O)[O-])ccc2O)c1 | 0 | -1 | -7 | 3 | 16 | -16 | nt | nt
COC(=O)c1[nH]c2c(c1C)C(=O)CC(c1cccc(OC)c1)C2 (configuration not stated) | -3 | -1 | 10 | -3 | -37 | 37 | nt | nt
C/C(=N\NC(=O)c1ccoc1C)c1ccc(Cl)s1 | 0 | -4 | 20* | 7 | 8 | -8 | 2 | 5
